Only some compounds are listed: those with a hit (about 2.1% of all), similar ones and a draw of the others.
PDI inh: PDI (human) enzyme inhibition; PDI insulin aggregation turbidity, A650, 90 min; inhibition, % at 10 µM; hit rate 0.052% among 350,000; AID 588391;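 active = mean inhibition across replicates of 30% or more, whatever share of single replicates reach that level; inconclusive = mean inhibition below 30% while every single replicate reaches 30%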
FGF22 binding: FGF22 (human) thermal shift binding. recombinant FGF22 thermal shift, SYPRO orange fluorescence; percent of sucrose octasulfate shift, DMSO zero. activity (Tm shift, normalised), % at 9.99 µM. Q9HCT0. hit rate 1.5% among 340,000. AID 651658;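 active = mean Tm shift, scaled 0 neutral to 100 positive control, at about 1.3% or above, every replicate too, limit read from the data; inconclusive = no clear call, values can overlap the other calls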
Target sequence (Q9HCT0 whole entry, looked up): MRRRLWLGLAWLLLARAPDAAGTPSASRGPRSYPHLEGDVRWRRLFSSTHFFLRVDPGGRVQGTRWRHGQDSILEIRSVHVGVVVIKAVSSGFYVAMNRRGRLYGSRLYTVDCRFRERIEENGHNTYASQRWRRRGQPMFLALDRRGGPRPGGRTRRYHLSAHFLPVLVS
AF4-AF9 inh: inhibitors of human MLL-AF4/AF9 interaction; P42568; AlphaScreen, biotin-AF4 peptide binding to FLAG-AF9; inhibition, % at 10 µM; hit rate 0.47% among 350,000;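 active = every replicate reaching a set inhibition limit, whatever the replicate mean, cut at about 25% in these data; inconclusive = mean inhibition reaches that limit but some replicates miss it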;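 also: 0% = plate neutral control median and 100% = total signal loss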
ERp5 inh: ERp5 (human) disulfide isomerase inhibition. ERp5 insulin aggregation, absorbance 650 nm, 90 min. inhibition, % at 9.99 µM. Q15084. hit rate 0.05% among 350,000;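 active = mean replicate inhibition above about 25%, with every replicate also reaching it, limit read from the data, passing the limit was not always enough; inconclusive = only one of those two criteria met; inactive = neither criterion met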
Target sequence (Q15084 whole entry, looked up): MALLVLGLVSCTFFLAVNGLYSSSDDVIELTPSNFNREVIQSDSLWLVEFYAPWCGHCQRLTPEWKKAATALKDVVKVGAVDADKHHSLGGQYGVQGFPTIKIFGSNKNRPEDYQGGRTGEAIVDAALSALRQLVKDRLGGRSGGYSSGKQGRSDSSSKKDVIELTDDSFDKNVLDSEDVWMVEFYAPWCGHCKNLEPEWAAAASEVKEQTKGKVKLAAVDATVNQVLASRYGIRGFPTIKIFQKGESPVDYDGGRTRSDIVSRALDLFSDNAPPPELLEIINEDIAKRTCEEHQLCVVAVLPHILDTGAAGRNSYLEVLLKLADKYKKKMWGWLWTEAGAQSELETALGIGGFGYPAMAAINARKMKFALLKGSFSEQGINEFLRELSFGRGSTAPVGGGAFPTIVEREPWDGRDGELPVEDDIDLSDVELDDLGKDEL
ARNT-TACC3 inh: ARNT/TACC3 interaction disruption. hit rate 0.66% among 390,000. inhibition, % at 9.99 µM. Q9Y6A5. AID 623870. AlphaScreen His-ARNT PAS-B/GST-TACC3 binding, luminescence; TACC3 fragment carries E629A point mutation;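 active = mean inhibition of replicates at least 50% and at least half of replicates each reaching 50%; inconclusive = half or more replicates reach 50% but mean below 50%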;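 also: 0% = complete ARNT plus TACC3 wells and 100% = ARNT alone without TACC3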
FN deposit inh: fibronectin deposition inhibition; AID 743247; inhibition, % at 12.6 µM; AH1F fibroblasts, Alexa488-fibronectin deposition fluorescence, overnight; hit rate 0.086% among 350,000;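 active = mean inhibition across replicates of 30% or more, regardless of how many single replicates reach that level; inconclusive = mean under 30% yet at least half of replicates reach 30%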;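 also: positive control wells lacked labelled fibronectin entirely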
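Schedule: 1 h cell adhesion before compound, then overnight fibronectin incubation; test system: AH1F fibroblast monolayer depositing Alexa488-labelled fibronectin into matrix; quantity: 10000 AH1F cells per well; probe or stimulus: fluorescent fibronectin at 24 nM final; signal: fluorescence, ex 485 nm, em 525 nm; evaluation: percent inhibition as loss of matrix-bound fibronectin fluorescence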
* hit, by the source's call; ? = inconclusive; . = no result given.

SMILES	PDI inh	FGF22 binding	AF4-AF9 inh	ERp5 inh	ARNT-TACC3 inh	FN deposit inh
C/C(=N/NC(N)=S)c1cc2ccc(O)cc2oc1=O	22.4	0.0	-46.5	0.4	39.4*	0.6
O=C(NNC(=O)c1ccc2ccccc2c1)c1cccc(Br)c1	11.7	42.8	-4.2	-5.7	-4.2	-3.3
Cc1cccc(NC(=O)CN2C(=O)N/C(=C/c3cc(C)n(-c4ccncc4)c3C)C2=O)c1	6.6	-0.1	5.8	-7.3	2.2	-2.0
O=C(N/N=C/c1ccc(OCc2cnc(Cl)s2)cc1)c1ccncc1	7.5	43.2*	-1.0	-2.3	-10.4	-9.9
CCOC(=O)c1ccc(S(=O)(=O)N2CCN(C(=O)c3nn(C)c(=O)c4ccccc34)CC2)cc1	3.9	43.1*	1.2	-1.6	-4.7	-2.6
COc1ccc(NC(=O)Cn2nnc(C(=O)NCCc3ccccc3)c2N)cc1	-2.9	-0.5	-0.7	-0.8	5.7	-9.7
COc1ccc(C#Cc2ccc3c(c2)[C@H]2[C@H](CCN2C(=O)c2ccccc2F)[C@H](CO)N3C)cc1	.	.	.	.	23.0	15.9
CCN(C(=O)CSc1nc2cc(Cl)ccc2c(=O)n1CC(C)C)C1CCS(=O)(=O)C1 (centres undefined)	0.4	-0.3	-13.0	8.7	-4.5	0.8
Cc1noc(C)c1NC(=O)N(C)C[C@@H]1Oc2ccc(NC(=O)Nc3ccc(F)cc3)cc2CC(=O)N([C@@H](C)CO)C[C@@H]1C	.	-0.4	-2.7	9.1	-5.3	.
CN1CCCN(c2ccc([N+](=O)[O-])cc2)CC1	-0.6	0.3	28.3*	-1.9	-1.5	7.1
COC(=O)[C@H]1[C@H](CO)[C@H]2Cn3c(ccc(C4=CCCCC4)c3=O)[C@H]2N1Cc1cccnc1	.	.	-1.3	-2.1	.	.
CNC(=O)CN1C(=O)NC(Cc2c[nH]c3ccccc23)C1=O (centres undefined)	4.4	-0.2	2.7	3.3	-1.8	8.5
C[C@@H]1CCCCO[C@@H](CN(C)S(C)(=O)=O)[C@H](C)CN([C@H](C)CO)C(=O)c2cc(NS(=O)(=O)c3cn(C)cn3)ccc2O1	.	0.1	-1.3	-2.5	-5.8	.
CCSc1ccc(-c2cc(NC=O)c3ncc(-c4cccc(C(=O)NCCN(C)C)c4)n3c2)cc1	-4.0	-0.1	42.9*	-6.9	.	8.3
CCOC(=O)N1CCN(C(=O)C(=O)NNC(=O)COc2ccc(Cl)cc2)CC1	1.4	43.5*	-1.1	0.3	.	1.4
CCC1C(c2ccccc2)N(C)C(c2ccccc2)CC1(O)c1ccccc1 (centres undefined)	-1.5	44.0*	1.4	2.8	-0.8	8.4
CN(C)CCCNC(=O)C[C@@H]1CC[C@H]2[C@@H](COC[C@@H](O)CN2Cc2ccc(Cl)c(Cl)c2)O1	.	-0.4	4.1	-2.8	.	10.0
CCC1CCCCN1Cc1c(O)ccc2c(=O)c(-c3ccccc3OC)coc12 (centres undefined)	-5.8	0.2	29.1*	2.6	-2.4	-4.5
COc1ccc(Nc2nc3ccccc3nc2NS(=O)(=O)c2cccs2)cc1	9.9	.	.	.	5.5	2.7
CCOC(=O)[C@]12CCC=C1N(Cc1ccc3c(c1)OCO3)C(=O)[C@H](CC(=O)NCc1cccs1)C2	.	43.5*	-0.3	-2.1	.	9.3
Nc1nnc(CC(=O)N/N=C\c2cc([N+](=O)[O-])ccc2O)s1	-2.1	-0.1	6.5	4.0	64.9*	-4.5
O=C(NC1CCC1)[C@H]1[C@H](CO)[C@H]2Cn3c(ccc(-c4ccccc4)c3=O)[C@@H]1N2CC1CC1	.	-0.1	-1.3	-9.6	-6.1	.
CCN(CC)P(=O)(Nc1ccccc1Br)c1ccc(N(C)C)cc1NC(=O)c1ccco1 (centres undefined)	-5.3	44.0*	-2.2	-4.0	0.3	-7.2
COc1cccc(C(=O)OCCN2CCOCC2)c1	0.8	0.3	-0.9	-1.3	-4.0	-1.5
O=C(C[C@H]1CC[C@@H]2NC[C@H](O)COC[C@H]2O1)NCCN1CCCC1	.	.	0.5	7.0	.	-5.3
SMILES	PDI inh	FGF22 binding	AF4-AF9 inh	ERp5 inh	ARNT-TACC3 inh	FN deposit inh
COc1ccc(NC(=O)N/C=C/c2ccco2)cc1	2.1	43.2*	-1.0	2.5	0.1	10.2
CCC(=O)N(C)C[C@@H]1Oc2cc(C#CC3(O)CCCC3)ccc2S(=O)(=O)N([C@H](C)CO)C[C@H]1C	.	-0.4	-1.2	-18.2	-5.6	.
O=C(c1ccc2c(c1)N(Cc1ccc(F)cc1)CCS2)N1CCOCC1	-0.9	0.0	3.0	.	8.5*	-6.6
CC(C)c1cn(CC[C@H]2CC[C@H](NC(=O)C3CCOCC3)[C@H](CO)O2)nn1	.	.	-1.9	-4.4	.	.
S=C(Nc1ccc(Cl)c(Cl)c1)N1CCCC1	-3.2	0.0	1.6	0.6	-0.6	-1.7
Cc1c(N2C(=O)C(=O)/C(=C(/O)c3ccc(Br)cc3)C2c2cccnc2)c(=O)n(-c2ccccc2)n1C (centres undefined)	1.9	43.7*	-1.1	-4.6	-0.8	0.2
CCCCNC(=O)c1ccc2nc(-c3ccco3)c(-c3ccco3)nc2c1	-2.1	0.1	0.0	-0.5	16.8	-2.3
CCOc1cc([N+](=O)[O-])cc(/C=N/NC(=O)c2c(-c3ccccc3)noc2C)c1O	7.8	.	.	.	56.7*	.
C[C@@H]1CN([C@H](C)CO)C(=O)Cc2cc(NS(=O)(=O)c3ccc(F)cc3)ccc2O[C@H]1CN(C)S(=O)(=O)c1cn(C)cn1	.	0.1	1.7	20.4	-17.1	.
COc1ccc(-c2ccc3c(c2)[C@@H]2[C@@H](CCN2C(=O)Cc2ccccc2)[C@@H](CO)N3C)cc1	.	-0.2	.	.	0.0	19.9
O=C(C[C@H]1CC[C@H]2[C@@H](COC[C@H](O)CN2S(=O)(=O)c2ccc(F)cc2)O1)NCC1CC1	.	0.1	3.7	0.2	5.2	-6.6
C=CCN(CC=C)Cc1cc(=O)n2c(-c3ccccc3)csc2n1	1.7	0.3	48.7*	-2.5	-2.3	-7.0
COCC(=O)N1C[C@@H](C)[C@H](OC)CN(C)C(=O)c2ccc(NS(C)(=O)=O)cc2OC[C@@H]1C	.	0.1	-1.1	-2.0	-1.9	-0.7
COc1ccc(C2(O)CN(c3ccc(C)cc3)C3=[N+]2CCCC3)cc1 (centres undefined)	-11.6	43.1*	1.4	2.5	5.4	-5.3
COc1cc(C2c3c(oc4ccccc4c3=O)C(=O)N2Cc2ccco2)ccc1O (centres undefined)	-19.9	.	.	.	-1.8	.
O=S(=O)(c1ccc(NC(=S)Nc2ccc3c(c2)OCO3)cc1)N1CCOCC1	20.8	.	.	.	11.9	-11.2
c1ccc2c(c1)-c1nc3ccccc3cc1C2N1CCCCC1 (centres undefined)	1.2	-0.3	3.6	0.4	.	-15.8
Cn1c(-c2ccccc2)c(C(=O)CCl)c2ccccc21	-0.9	44.3*	0.8	-3.0	26.8	-1.1
O=C(Nc1ccc(Cl)cn1)c1ccccc1[N+](=O)[O-]	-11.8	43.1*	0.6	1.8	.	12.5
COC(=O)c1sccc1NC(=O)c1cnc2cc(C)nn2c1C	-2.5	42.9*	0.7	-11.4	-0.3	.
COCCN(C(=S)Nc1ccccc1C)C(C)c1ccco1 (centres undefined)	-4.7	43.2*	7.8	2.2	-10.8	-9.2
CN(C)S(=O)(=O)c1cc(C(=O)NCc2ccccc2)c(Cl)cc1Cl	0.9	42.9*	-0.3	-0.6	-4.5	2.9
CCCc1nc2ccccc2c(=O)n1/N=C/c1ccccc1O	-3.3	.	.	.	57.4*	.

Compound activity (PubChem)
